Where two headings read alike, the source gives them in different places. No end group written: not given here.
Assays:
recombinant human HSP72 [1] = biological target: T1, recombinant human HSP72 (Homo sapiens, UniProt P0DMV8); test: BIAcore SPR kinetic analysis of peptide binding to immobilized HSP72; conditions: pH 7.4, read-out: ka (on rate)
Method in brief: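 Recombinant human HSP72 dialysed into 10 mM sodium acetate pH 5.0 and covalently coupled to a CM5 chip at about 10,000 RU. Peptides were dissolved in running buffer (HBS-P pH 7.4, 2.5 mM Mg acetate, 2.5 mM ATP) and injected at 25 to 200 μM. Sensorgrams were reference-channel subtracted without regeneration, then globally fitted to a 1:1 Langmuir model and judged by Chi2 and residuals.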

recombinant human HSP72 [2] = biological target: T1, recombinant human HSP72; test: BIAcore SPR peptide binding to high-density immobilized HSP72; conditions: for binding to HSP72 (sensorgram pattern): 1 mM peptide, high HSP72 immobilization density (20,000 RU), data not shown, see reference [15]
[3] = system: MV RNP (parent Ed-MV and 4D variant); format: cell-based, measles virus; conditions: recombinant virus with 4D-substituted motif; unpublished data
[4] = system: CDV transcription and genome replication; test: CDV viral transcription and genome replication, HSP72 responsiveness; format: cell-based, canine distemper virus (Onderstepoort strain); conditions: Onderstepoort CDV N protein (YSDKELL); unpublished observation
[5] = system: MV transcription and genomic replication; conditions: ref [15], cited from earlier work
[6] = system: viral RNP transcriptional activity; conditions: ATP-dependent association with CDV and MV RNP; ref [10]-[13]; cited from earlier work
MV RNP-HSP72 interaction = test: Peptide competitive inhibition of MV RNP-HSP72 interaction; format: binding, human HSP72; measles virus RNP
IgG = test: BIAcore SPR peptide binding to irrelevant ligand; conditions: irrelevant ligand IgG immobilized; data not shown, see reference [15]

T1 sequence (P0DMV8 whole entry): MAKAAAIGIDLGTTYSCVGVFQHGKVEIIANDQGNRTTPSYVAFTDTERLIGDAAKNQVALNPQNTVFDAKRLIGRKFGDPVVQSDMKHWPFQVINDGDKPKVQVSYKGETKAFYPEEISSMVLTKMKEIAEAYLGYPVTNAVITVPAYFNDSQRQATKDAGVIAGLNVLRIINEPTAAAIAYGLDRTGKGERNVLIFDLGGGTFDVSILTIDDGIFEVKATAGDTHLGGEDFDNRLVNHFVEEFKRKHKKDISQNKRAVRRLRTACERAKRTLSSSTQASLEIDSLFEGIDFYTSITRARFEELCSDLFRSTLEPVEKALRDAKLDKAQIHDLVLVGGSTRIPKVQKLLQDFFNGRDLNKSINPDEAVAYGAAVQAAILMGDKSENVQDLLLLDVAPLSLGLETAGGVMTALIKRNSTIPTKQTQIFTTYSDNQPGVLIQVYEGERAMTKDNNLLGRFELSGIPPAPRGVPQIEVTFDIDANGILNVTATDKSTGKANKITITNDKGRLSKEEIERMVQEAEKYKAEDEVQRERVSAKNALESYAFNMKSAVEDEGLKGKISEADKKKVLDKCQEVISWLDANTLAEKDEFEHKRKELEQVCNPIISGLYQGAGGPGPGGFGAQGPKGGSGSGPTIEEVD

Compound: CC[C@H](C)[C@H](NC(=O)[C@@H]1CCCN1C(=O)[C@@H](NC(=O)[C@H](CC(=O)O)NC(=O)[C@@H](NC(=O)[C@@H](N)CC(=O)O)[C@@H](C)O)[C@@H](C)O)C(=O)N[C@H](C(=O)N[C@@H](Cc1ccc(O)cc1)C(=O)N[C@@H](CC(N)=O)C(=O)N[C@@H](CC(=O)O)C(=O)N[C@@H](CCCNC(=N)N)C(=O)N[C@@H](CC(N)=O)C(=O)N[C@@H](CC(C)C)C(=O)N[C@@H](CC(C)C)C(=O)N[C@@H](CC(=O)O)C(=O)O)C(C)C [N, DTDTPIVYNDRNLLD]
- kon (recombinant human HSP72 [1]): 357 M⁻¹ s⁻¹
- dissociation rate from HSP72, faster in 2.5 mM than in 0.1 mM ATP (recombinant human HSP72 [2]; 400 μM N peptide, 20,000 RU HSP72, HBS-P, 2.5 mM magnesium acetate): 3 times

Compound: DTDTPIVYNDRDLLD [Peptide N4D, DTDTPIVYNDRDLLD]
- kon (recombinant human HSP72 [1]): 7 M⁻¹ s⁻¹

Compound: HSP72: 72 kDa heat shock protein; major inducible member of the 70kDa family
- functional HSP72 responsiveness of 4D virus variant [3]: loss of functional HSP72 responsiveness
- HSP72 responsiveness in viral transcription and genome replication [4]: retains HSP72 responsiveness
- stimulation of viral transcriptional activity (CAT reporter) ([5]; HSP72 added by transfection, wild type MV N): 2-3 fold
- response to HSP72 supplementation (CAT reporter) ([5]; N protein with C-terminal 3P4D substitutions): lack a response
- response to HSP72 supplementation (CAT reporter) ([5]; N protein with C-terminal 4D substitution): lack a response
- effect of HSP72 association on RNP [6]: increased RNP transcriptional activity

Compound: YGSLPQKAQRPQDEN [MBP]
- inhibition of RNP binding to HSP72 (MV RNP-HSP72 interaction; 400 μM peptide, MV RNP representing 1 nM N protein, maximal sensorgram response): 18%
- level of inhibition of RNP-HSP72 binding, comparison (MV RNP-HSP72 interaction; 400 mM (so in the source) MBP peptide vs 5 μM N peptide): comparable to that using only 5 μM N peptide
- binding to HSP72 (sensorgram pattern) (recombinant human HSP72 [2]): identical sensorgrams were obtained with 1 mM peptide solution and flow channels containing no ligand or flow channels containing either HSP72 or irrelevant protein (i.e., IgG) as ligand

Compound: DTDTPIVYNDRDPLD [Peptide N3P4D, DTDTPIVYNDRDPLD]
- kon (recombinant human HSP72 [1]): 14 M⁻¹ s⁻¹

Compound: STSRHKKLMFKTEGP [p53]
- binding to HSP72 (sensorgram pattern) (recombinant human HSP72 [2]): progressive rise in signal observed over time
- signal over bulk shift on IgG (IgG): signal over bulk shift was not observed

From PMC248471 (Biological Procedures Online, 2003)
